The structures appear in SMILES notation.

The target in experiment [1] is 5-hydroxytryptamine receptor 2B (Homo sapiens, UniProt P41595). Nature of the experiment: Displacement of [3H]LSD from 5-HT2B after 1.5 hrs by liquid scintillation counting. Background: In a radioligand displacement assay an active substance lowers the binding of a labelled ligand.
In experiment [2] the target is T1, D(2) dopamine receptor (Homo sapiens, UniProt P14416). Nature of the experiment: Displacement of [3H]N-methylspiperone from D2 after 1.5 hrs by liquid scintillation counting.
T1 sequence (P14416 whole entry): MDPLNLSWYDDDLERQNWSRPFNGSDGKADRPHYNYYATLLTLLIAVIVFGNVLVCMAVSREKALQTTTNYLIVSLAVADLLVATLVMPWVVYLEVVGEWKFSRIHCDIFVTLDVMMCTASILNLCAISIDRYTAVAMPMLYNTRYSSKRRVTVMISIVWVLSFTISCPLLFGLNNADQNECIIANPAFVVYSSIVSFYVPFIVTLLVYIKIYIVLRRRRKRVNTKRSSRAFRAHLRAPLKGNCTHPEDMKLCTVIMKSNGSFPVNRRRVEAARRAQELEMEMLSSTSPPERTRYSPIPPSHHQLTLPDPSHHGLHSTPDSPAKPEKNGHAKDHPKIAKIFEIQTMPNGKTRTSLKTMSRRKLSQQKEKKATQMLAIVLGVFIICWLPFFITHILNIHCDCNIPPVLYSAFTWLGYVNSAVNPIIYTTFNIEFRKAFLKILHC
Experiment [3] in a line: Displacement of [3H]MK801 from PCP binding site of NMDA receptor at 10 uM after 1.5 hrs by liquid scintillation counting.
Experiment [4] concerns the target Sigma non-opioid intracellular receptor 1 (Rattus norvegicus, UniProt Q9R0C9). The experiment is described as follows: Displacement of [3H](+)-pentazocine from sigma 1 receptor in rat brain homogenate after 2.5 hrs by liquid scintillation counting. In kind it is tissue-based. The method, boiled down: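 σ1 affinity by competition with [³H](+)-pentazocine in rat brain homogenate, following a modification of the Kovacs and Larson protocol. Ki determinations were run by the NIMH Psychoactive Drug Screening Program. Values are mean ± SEM from triplicate assays.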

Experiment [5] in a line: Displacement of [3H]DTG from sigma 2 receptor in rat PC12 cells after 2 hrs by liquid scintillation counting. In kind it is cell-based. To be noted: pc-12. In outline:
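σ2 affinity by competition with [³H]DTG in a PC12 cell preparation, following a modified Kovacs and Larson protocol. Ki determinations were run by the NIMH PDSP. Values are mean ± SEM of triplicate assays.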

Another experiment relates to PC-12. The experiment is described as follows: Selectivity ratio of Ki for sigma 2 receptor in rat PC12 cells to Ki for sigma 1 receptor in rat brain homogenates. In kind it is cell-based. In outline: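 Competition binding, done by the NIMH Psychoactive Drug Screening Program. σ1 Ki came from displacement of [³H](+)-pentazocine in rat brain homogenate, and σ2 Ki from displacement of [³H]DTG in a PC12 cell preparation. Ki values were mean with SEM from triplicate assays. The ratio is σ2 Ki divided by σ1 Ki.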

Experiment [6] concerns the target T1, D(2) dopamine receptor. The experiment is described as follows: Displacement of [3H]N-methylspiperone from D2 at 10 uM after 1.5 hrs by liquid scintillation counting.

Sequence of Sigma non-opioid intracellular receptor 1 (Q9R0C9 whole entry): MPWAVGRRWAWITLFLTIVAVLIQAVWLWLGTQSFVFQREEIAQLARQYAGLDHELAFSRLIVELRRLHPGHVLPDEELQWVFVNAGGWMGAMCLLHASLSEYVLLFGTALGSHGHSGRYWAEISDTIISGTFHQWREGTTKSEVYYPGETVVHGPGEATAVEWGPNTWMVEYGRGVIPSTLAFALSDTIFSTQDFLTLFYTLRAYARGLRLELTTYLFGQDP
Sequence of 5-hydroxytryptamine receptor 2B (P41595 whole entry): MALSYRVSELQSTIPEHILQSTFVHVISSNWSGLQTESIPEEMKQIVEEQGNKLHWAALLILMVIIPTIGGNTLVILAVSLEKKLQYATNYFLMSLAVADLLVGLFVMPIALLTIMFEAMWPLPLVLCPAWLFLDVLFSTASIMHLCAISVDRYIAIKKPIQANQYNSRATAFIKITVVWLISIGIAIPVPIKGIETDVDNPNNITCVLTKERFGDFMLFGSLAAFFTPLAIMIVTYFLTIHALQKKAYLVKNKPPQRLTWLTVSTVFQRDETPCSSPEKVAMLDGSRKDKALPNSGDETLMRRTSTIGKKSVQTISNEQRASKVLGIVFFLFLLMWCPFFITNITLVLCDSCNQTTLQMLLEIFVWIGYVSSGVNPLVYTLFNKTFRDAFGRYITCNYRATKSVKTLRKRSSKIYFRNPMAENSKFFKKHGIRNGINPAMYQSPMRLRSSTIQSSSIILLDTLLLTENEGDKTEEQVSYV

For the compound `c1ccc(CCCCN2CCN(Cc3cc4ccccc4o3)CC2)cc1`, the inhibition constant (Ki) turned out to be 0.275 µM in experiment [1], 0.089 µM at D(2) dopamine receptor [2], 0.0042 µM in experiment [4] and 0.018 µM in experiment [5]. This compound returned an inhibition in experiment [3] of less than 50%. Further, the Ratio Ki in the experiment on PC-12 was 4.
With `COc1ccc(CCCN2CCN(Cc3cc4ccccc4o3)CC2)cc1`, the Ki was 0.155 µM in experiment [1], greater than 10 µM at D(2) dopamine receptor [2], 0.0031 µM in experiment [4] and 0.138 µM in experiment [5]. Moreover, the inhibition (in experiment [3]; at D(2) dopamine receptor [6]) was less than 50% each time. Moreover, the Ratio Ki in the experiment on PC-12 came to 45.
Take `COc1ccccc1CCCN1CCN(Cc2cc3ccccc3o2)CC1`: the Ki in experiment [1] is 0.628 µM; at D(2) dopamine receptor [2], 5.87 µM; in experiment [4], 0.0083 µM; in experiment [5] it was 0.053 µM. This compound also showed an inhibition in experiment [3] of less than 50%. Moreover, the Ratio Ki in the experiment on PC-12 came out at 6.
`c1ccc(CCCN2CCN(Cc3cc4ccccc4o3)CC2)cc1`: the Ki amounted to 0.147 µM in experiment [1], 1.02 µM on D(2) dopamine receptor [2], 0.0057 µM in experiment [4] and 0.018 µM in experiment [5]. Besides, the inhibition in experiment [3] is less than 50%. Besides, the Ratio Ki with PC-12 worked out at 3.
As to `c1ccc(CCN2CCN(Cc3cc4ccccc4o3)CC2)cc1`, the Ki came out at 0.31 µM in experiment [1], 0.0073 µM in experiment [4] and 0.131 µM in experiment [5]. For the same compound, the inhibition (in experiment [3]; at D(2) dopamine receptor [6]) was less than 50% in each case. Further, in the experiment with PC-12, the Ratio Ki came out at 18.
On to `COc1cccc(CCCCN2CCN(Cc3cc4ccccc4o3)CC2)c1`, for which the Ki in experiment [1] came to 0.343 µM; at D(2) dopamine receptor [2] it was 0.484 µM; in experiment [4], 0.0076 µM; in experiment [5], 0.211 µM. In experiment [3], this compound displayed an inhibition of less than 50%. In addition, the Ratio Ki in the experiment with PC-12 came to 28.
Consider `COc1ccc(CCCCN2CCN(Cc3cc4ccccc4o3)CC2)cc1`, for which the Ki turned out to be 0.352 µM in experiment [1], 5.79 µM on D(2) dopamine receptor [2], 0.013 µM in experiment [4] and 0.087 µM in experiment [5]. Besides, the inhibition in experiment [3] was less than 50%. Further, the Ratio Ki in the experiment on PC-12 stood at 7.
Turning to `COc1ccccc1CCN1CCN(Cc2cc3ccccc3o2)CC1`, the Ki in experiment [1] amounted to 0.12 µM; on D(2) dopamine receptor [2], 1.65 µM; in experiment [4], 0.017 µM; in experiment [5], 0.081 µM. In experiment [3], this compound returned an inhibition of less than 50%. Further, the Ratio Ki in the experiment on PC-12 is 5.
Take `COc1ccc(CCN2CCN(Cc3cc4ccccc4o3)CC2)cc1`: the figures for the Ki in experiment [1], in experiment [4] and in experiment [5] were 0.463 µM, 0.0094 µM and 0.101 µM, respectively. Besides, the inhibition (in experiment [3]; at D(2) dopamine receptor [6]) was less than 50% each time. Also, the Ratio Ki in the experiment with PC-12 came out at 11.
For the compound `COc1cccc(CCCN2CCN(Cc3cc4ccccc4o3)CC2)c1`, the Ki in experiment [1] is 0.243 µM; on D(2) dopamine receptor [2], 0.556 µM; in experiment [4], 0.0057 µM; in experiment [5], 0.04 µM. In experiment [3], this compound registered an inhibition of less than 50%. Besides, the Ratio Ki with PC-12 was 7.
Turning to `COc1cccc(CCN2CCN(Cc3cc4ccccc4o3)CC2)c1`, the Ki is 0.29 µM in experiment [1], 0.013 µM in experiment [4] and 0.014 µM in experiment [5]. Also, the inhibition (in experiment [3]; at D(2) dopamine receptor [6]) was less than 50% in each case. For the same compound, the Ratio Ki in the experiment with PC-12 stood at 1.
Regarding `COc1ccccc1CCCCN1CCN(Cc2cc3ccccc3o2)CC1`, the Ki in experiment [1] was found to be 0.332 µM; on D(2) dopamine receptor [2], 0.432 µM; in experiment [4], 0.016 µM; in experiment [5], 0.13 µM. In experiment [3], this compound returned an inhibition of less than 50%. Also, the Ratio Ki with PC-12 is 8.

In general, Ki refers to a measure of affinity in units of concentration, obtained from inhibition or displacement. Higher therefore signals lower affinity. A word on the inhibition: it is the share of the control response that was lost under treatment.

The values above are taken from ChEMBL document CHEMBL1833923, “Effects of linker elongation in a series of N-(2-benzofuranylmethyl)-N'-(methoxyphenylalkyl)piperazine σ₁ receptor ligands” (Bioorg Med Chem Lett, 2011).
